Here are results for two compounds from paper PMC10405366 (Molecular pharmaceutics, 2023).

For data set [1], the system named is OVCAR8-RFP cells xenografted IP. In words: OVCAR8-RFP IP xenograft. Format: in vivo, mouse. The following applies: for tumor burden: compared to DMSO.
The test system of the next data set is OVCAR3. In words: Cell viability assay. The data set is classed as cell-based, human. The conditions noted are these: OVCAR3, 72 h, average. In short, it runs like this: (§1)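 RPMI1640 (OVCAR3, OVCAR4, MDA-MB-435) or DMEM (OVCAR8, MDA-MB-231) was used, with 10% FBS and penicillin/streptomycin. Cells were STR-validated and kept below 20 passages. Cells were plated at 5000 per well overnight, then given test compound at final 0.95–250 nM (nine levels, 0.5% DMSO) for 72 h at 37 °C. Viability was read by CellTiter-Blue absorbance, and IC50 was taken relative to DMSO. Paclitaxel (0.39–100 nM) was the control, with three biological replicates.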

For another data set, the system named is MDA-MB-435. As to the kind of experiment: Cell viability assay. The data set is classed as cell-based, human. The following applies: MDA-MB-435, 72 h, average. In short, it runs like this:
as §1

The next data set has as its system MDA-MB-231. As to the kind of experiment: Cell viability assay. Format: cell-based, human. The conditions noted are these: MDA-MB-231, 72 h, average. In short, it runs like this:
as §1

Data set [2] deals with OVCAR4. In words: Cell viability assay. Format: cell-based, human. In short, it runs like this: as §1
The test system of data set [3] is OVCAR8. In words: Cell viability assay. The data set is classed as cell-based, human. In short, it runs like this:
as §1

Another data set concerns OVCAR8 spheroids. In words: Spheroid viability assay. Format: cell-based, human. The following applies: read-out: IC50, spheroid viability, 7 days. In short, it runs like this: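 OVCAR8 cells (5000 in 80 μL medium per well) were formed into spheroids in ultra-low-attachment round-bottom wells. Spheroids were treated for 7 days with test compound, DMSO vehicle or paclitaxel control. Viability was measured with CellTiter-Glo after 30 min shaking for lysis, read as luminescence. Dose–response curves were normalized to vehicle to give IC50. Data are mean ± SEM from three biological replicates.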

In data set [4] the test system is OVCAR4. In words: 2D foci assay. The data set is classed as cell-based, human. The conditions noted are these: OVCAR4, 50 nM for 8 h, two weeks colony formation, relative to vehicle. In short, it runs like this: (§2)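 Cells were seeded at 200 per 60 mm dish and left to attach overnight. They were then exposed for 8 h to test compound (50 nM), DMSO vehicle or paclitaxel (10 nM). Medium was replaced and cells grew drug-free for about two weeks (15 days). Colonies were fixed in 4% paraformaldehyde, stained with 0.05% crystal violet, imaged and counted. There were three biological replicates, compared with vehicle by Dunnett's test.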

In data set [5] the test system is OVCAR8. As to the kind of experiment: 2D foci assay. Format: cell-based, human. The conditions noted are these: OVCAR8, 50 nM for 8 h, two weeks colony formation, relative to vehicle. The method, boiled down:
as §2

In another data set the test system is murine lymphoma L5178Y. The following applies: mouse lymphoma cells (L5178Y); cited from earlier work.
In data set [6] the test system is A2780 human ovarian cancer cell lines. The following applies: cited from earlier work.

Consider `CC(=O)O[C@H]1C(=O)[C@@]2(C)[C@H]([C@H](OC(=O)c3ccccc3)[C@]3(O)C[C@H](OC(=O)[C@H](O)[C@@H](NC(=O)c4ccccc4)c4ccccc4)C(C)=C1C3(C)C)[C@]1(OC(C)=O)CO[C@@H]1C[C@@H]2O` [taxol, paclitaxel, reference compound], for which the tumor burden result in [1] (0.5 mg/kg twice weekly) was “reduced”.
For `CC(O)[C@@]12SS[C@]3(C(=O)N1C)[C@@H](O)C1([C@@]45c6ccccc6N[C@@H]4N4C(=O)[C@]6(C(C)O)SS[C@]4(C(=O)N6C)[C@H]5O)c4ccccc4N[C@@H]1N3C2=O` (stereo partly shown) [verticillin D], the IC50 (in general, the concentration needed to halve the response being measured) with OVCAR3 came out at 34.2 nM; in the data set with MDA-MB-435, 35.3 nM; in the data set on MDA-MB-231, 12.2 nM; in the data set on OVCAR8 spheroids, 1170 nM. Further, the cytotoxic activity entry in the data set on OVCAR4 [2] was “nanomolar cytotoxic activity”; in the data set on OVCAR8 [3] it was “nanomolar cytotoxic activity”; in the data set on murine lymphoma L5178Y, “moderate cytotoxic activity”. Also, the foci formation result with OVCAR4 [4] and with OVCAR8 [5] was “completely abrogated foci formation” each time. In addition, the “liver and organ gross morphology” value in data set [1] (0.25 mg/kg in DMSO twice weekly for four weeks) was “gross morphological liver damage and fused organs”. Further, the tumor burden result in data set [1] (0.25 mg/kg twice weekly for four weeks) was “reduced”. Also, the growth of cells entry in [6] is on record as “inhibit the growth”.
